From ChEMBL document CHEMBL2040734, “Benzothiazoles: search for anticancer agents” (2012)

Columns and labels:
Format in all cases: functional
COLO 205 = assay: Cytotoxicity against human COLO205 cells assessed as cell growth at 0.1 uM after 48 hrs by sulforhodamine B assay; conditions: COLO 205, 48 h, read-out: Activity
Procedure, shortened: (§1)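 NCI-60 five-dose screen. Cells were grown in RPMI 1640 with 5% FBS and 2 mM L-glutamine and preincubated 24 h. Compound (DMSO stock) was tested at 0.01, 0.1, 1, 10 and 100 µM for 48 h at 37 °C. Cells were fixed in situ with cold TCA (final 10%) and stained with 0.4% SRB. A515 was read, and percent growth was calculated against time-zero and control plates.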

MDA-MB-468 = assay: Cytotoxicity against human MDA-MB-468 cells assessed as cell growth at 1 uM after 48 hrs by sulforhodamine B assay; conditions: MDA-MB-468, 48 h, read-out: Activity
T47D = assay: Cytotoxicity against human T47D cells assessed as cell growth at 0.1 uM after 48 hrs by sulforhodamine B assay; conditions: read-out: Activity
SNB-19 [1] = assay: Growth inhibition of human SNB19 cells after 48 hrs by sulforhodamine B assay; conditions: SNB-19, 48 h
Procedure, shortened: (§2)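 Adherent NCI-60 lines were grown in RPMI 1640 with 5% FBS and 2 mM L-glutamine, plated at 5000–40,000 cells/well and preincubated 24 h. They were then exposed to five concentrations (0.01–100 µM, from a DMSO stock) for 48 h at 37 °C, 5% CO2. Cells were fixed with cold TCA (10% final, 60 min, 4 °C) and stained with 0.4% SRB. Dye was solubilized in 10 mM Tris base and A515 read. GI50 was derived from time-zero, control and treated absorbances.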

SF-268 [2] = assay: Cytotoxicity against human SF268 cells assessed as cell growth at 100 uM after 48 hrs by sulforhodamine B assay; conditions: SF-268, 48 h, read-out: Activity
SK-MEL-2 = assay: Growth inhibition of human SK-MEL-2 cells after 48 hrs by sulforhodamine B assay; conditions: SK-MEL-2, 48 h; procedure, shortened: as §2
CCRF-CEM [3] = assay: Growth inhibition of human CCRF-CEM cells after 48 hrs by sulforhodamine B assay
Procedure, shortened: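 Cells were in RPMI 1640 with 5% FBS and pre-incubated 24 h. Read-out was TCA fixation, SRB staining and absorbance at 515 nm. GI50 was the concentration where [(Ti−Tz)/(C−Tz)]×100 = 50, taken from log concentration vs % growth curves. It is given as ">" the top concentration when not reached.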

OVCAR-3 = assay: Cytotoxicity against human OVCAR3 cells assessed as cell growth at 1 uM after 48 hrs by sulforhodamine B assay; conditions: OVCAR-3, 48 h, read-out: Activity
RXF 393 = assay: Cytotoxicity against human RXF393 cells assessed as cell growth at 0.1 uM after 48 hrs by sulforhodamine B assay; conditions: RXF 393, 48 h, read-out: Activity
NCI-H23 = assay: Cytotoxicity against human NCI-H23 cells assessed as cell growth at 0.01 uM after 48 hrs by sulforhodamine B assay; conditions: NCI-H23, 48 h, read-out: Activity
SF-539 = assay: Cytotoxicity against human SF539 cells assessed as cell growth at 10 uM after 48 hrs by sulforhodamine B assay; conditions: SF-539, 48 h, read-out: Activity
UO-31 = assay: Cytotoxicity against human UO31 cells assessed as cell growth at 0.01 uM after 48 hrs by sulforhodamine B assay; conditions: UO-31, 48 h, read-out: Activity
CCRF-CEM [4] = assay: Cytotoxicity against human CCRF-CEM cells at 0.01 uM after 48 hrs by sulforhodamine B assay
Procedure, shortened: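 CCRF-CEM suspension leukemia cells in RPMI 1640 with 5% FBS and 2 mM L-glutamine, plated 24 h before dosing. Five concentrations (0.01–100 µM) were applied from a DMSO stock for 48 h at 37 °C. Settled cells were fixed with 80% TCA (final 16%) and stained with SRB, with read-out at 515 nm. Percent growth was derived from time-zero and control absorbances.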

MOLT-4 = assay: Cytotoxicity against human MOLT4 cells assessed as cell growth at 1 uM after 48 hrs by sulforhodamine B assay; conditions: MOLT-4, 48 h, read-out: Activity
HCT-116 = assay: Cytotoxicity against human HCT116 cells assessed as cell growth at 10 uM after 48 hrs by sulforhodamine B assay; conditions: HCT-116, 48 h, read-out: Activity
Procedure, shortened: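 Five-dose NCI panel run at 0.01, 0.1, 1, 10 and 100 µM. Cells were in RPMI 1640 with 5% FBS and 2 mM L-glutamine, seeded at 5000–40,000 cells/well and pre-incubated 24 h. Drug was diluted from a DMSO stock into medium with 50 µg/ml gentamicin. Exposure was 48 h at 37 °C, 5% CO2. Cells were fixed with cold TCA and stained with 0.4% SRB, read at 515 nm. Percent growth came from time-zero, control and test absorbances.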

IGROV-1 = assay: Cytotoxicity against human IGROV1 cells assessed as cell growth at 1 uM after 48 hrs by sulforhodamine B assay; conditions: IGROV-1, 48 h, read-out: Activity
ACHN [5] = assay: Cytotoxicity against human ACHN cells assessed as cell growth at 10 uM after 48 hrs by sulforhodamine B assay; conditions: read-out: Activity; procedure, shortened: as §1
HT-29 = assay: Cytotoxicity against human HT-29 cells assessed as cell growth at 10 '-5 M after 48 hrs by sulforhodamine B assay; conditions: HT-29, 48 h, read-out: Activity
Procedure, shortened: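 Primary one-dose screen across the NCI 60-line panel at 10 µM. Cells were grown in RPMI 1640 with 5% FBS and 2 mM L-glutamine and held 24 h before drug. Drug was diluted from a DMSO concentrate. Exposure was 48 h at 37 °C, 5% CO2. Cells were fixed with TCA and stained with SRB, with absorbance read at 515 nm. Percent growth was calculated against time-zero and untreated control.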

A498 = assay: Growth inhibition of human A498 cells after 48 hrs by sulforhodamine B assay; conditions: A498, 48 h; for CC50: read-out: LC50 (the source's name)
Procedure, shortened: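 A498 adherent renal cells, plated in RPMI 1640 with 5% FBS and 2 mM L-glutamine, were preincubated for 24 h and then exposed for 48 h at 37 °C to 0.01–100 µM. Fixation was 10% TCA (final) for 60 min at 4 °C, then SRB staining and absorbance at 515 nm. GI50 was derived from (Ti−Tz)/(C−Tz)×100 = 50, using time-zero plates.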

ACHN [6] = assay: Cytotoxicity against human ACHN cells assessed as cell growth at 1 uM after 48 hrs by sulforhodamine B assay; conditions: read-out: Activity; procedure, shortened: as §1
SNB-19 [7] = assay: Cytotoxicity against human SNB19 cells assessed as cell growth at 0.1 uM after 48 hrs by sulforhodamine B assay; conditions: SNB-19, 48 h, read-out: Activity
SF-268 [8] = assay: Growth inhibition of human SF268 cells after 48 hrs by sulforhodamine B assay; conditions: SF-268, 48 h; procedure, shortened: as §2

Compound	growth at 0.1 µM (COLO 205) [%]	growth at 1 µM (MDA-MB-468) [%]	growth at 0.1 µM (T47D) [%]	GI50 (SNB-19 [1]) [µM]	LC50 (concentration causing 50% net cell kill) (SNB-19 [1]) [µM]	TGI (SNB-19 [1]) [µM]	growth at 100 µM (SF-268 [2]) [%]	TGI (SK-MEL-2) [µM]	GI50 (CCRF-CEM [3]) [µM]	LC50 (CCRF-CEM [3]) [µM]	TGI (CCRF-CEM [3]) [µM]	growth at 1 µM (OVCAR-3) [%]	growth at 0.1 µM (RXF 393) [%]	growth at 0.01 µM (NCI-H23) [%]	growth at 10 µM (SF-539) [%]	growth at 0.01 µM (UO-31) [%]	Activity (CCRF-CEM [4]) [%]	growth at 1 µM (MOLT-4) [%]	growth at 10 µM (HCT-116) [%]	growth at 1 µM (IGROV-1) [%]	also measured
Cc1ccc2nc(Nc3c(C)cccc3C)sc2c1	112	21	96	5.83	> 100	> 100	34	> 100	> 100	> 100	> 100	72	85	94	57	90	94	76	21	83	LC50 (concentration killing 50% of cells present at time zero) (SK-MEL-2): > 100 µM; growth at 10 µM (ACHN [5]): 59%; growth at 10 µM (HT-29): 9.15%; CC50 (A498): > 100 µM; growth at 1 µM (ACHN [6]): 84%; growth at 0.1 µM (SNB-19 [7]): 87%; GI50 (SF-268 [8]): 29.3 µM; LC50 (concentration killing 50% of the starting cells) (SF-268 [8]): > 100 µM; TGI (SF-268 [8]): > 100 µM
Clc1cccc(Cl)c1Nc1nc2cccc(Cl)c2s1	94	23	102	1.34	6.74	3	-56	3.35	1.32	> 100	4.43	50	73	95	-81	88	96	52	-98	55	GI50 (SK-MEL-2): 1.43 µM; growth at 10 µM (ACHN [5]): -99%; growth at 10 µM (HT-29): -67.6%; GI50 (A498): 0.26 µM; TGI (A498): 1.62 µM; CC50 (A498): 4.16 µM; growth at 1 µM (ACHN [6]): 60%; growth at 0.1 µM (SNB-19 [7]): 90%; GI50 (SF-268 [8]): 1.2 µM; LC50 (concentration killing 50% of the starting cells) (SF-268 [8]): 5.66 µM; TGI (SF-268 [8]): 2.61 µM
